What follows are compounds tested against T1, Alpha-1A adrenergic receptor (Homo sapiens, UniProt P35348) (assay: In vitro binding affinity against human Alpha-1A adrenergic receptor expressed in rat-1 fibroblasts cells).
T1 sequence (P35348 whole entry): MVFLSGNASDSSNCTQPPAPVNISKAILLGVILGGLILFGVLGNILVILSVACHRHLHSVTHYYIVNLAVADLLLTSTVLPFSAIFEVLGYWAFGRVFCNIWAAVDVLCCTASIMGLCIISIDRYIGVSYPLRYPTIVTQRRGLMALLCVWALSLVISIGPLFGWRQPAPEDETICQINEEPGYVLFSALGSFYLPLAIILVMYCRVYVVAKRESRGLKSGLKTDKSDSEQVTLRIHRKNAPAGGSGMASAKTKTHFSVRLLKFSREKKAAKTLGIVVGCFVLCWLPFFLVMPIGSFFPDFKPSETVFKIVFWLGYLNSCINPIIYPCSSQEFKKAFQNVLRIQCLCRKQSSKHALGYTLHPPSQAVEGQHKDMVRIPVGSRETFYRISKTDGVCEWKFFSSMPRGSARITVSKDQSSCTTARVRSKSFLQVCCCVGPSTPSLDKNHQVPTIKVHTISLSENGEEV
Type: cell-based, Fibroblast
In short: (§1)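 Radioligand binding on membranes from Rat-1 fibroblasts expressing human α1A, α1B or α1D adrenoceptor. Affinity reported as pIC50, mean of at least two experiments.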

Structure (SMILES) | IC50
c1ccc(-c2ncco2)c(NCC2=NCCN2)c1 | 45.7 nM
c1ccc(-c2cnco2)c(NCC2=NCCN2)c1 | 457 nM
c1ccc(-c2ccccc2NCC2=NCCN2)nc1 | 81.3 nM
c1ccc(-c2ccno2)c(NCC2=NCCN2)c1 | 35.5 nM
Cc1ncoc1-c1ccccc1NCC1=NCCN1 | 191 nM
CO/N=C/c1ccccc1NCC1=NCCN1 | 282 nM
c1cnc(-c2ccccc2NCC2=NCCN2)nc1 | 191 nM

The compounds below were run against T1, Alpha-1A adrenergic receptor (assay: In vitro activation of human alpha-1A receptor expressed in rat-1 fibroblasts via calcium mobilization through the Gq coupled PLC pathway as functional assay).
In short: (§2)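 Calcium mobilization via Gq/PLC was read by FLIPR with Calcium Green fluorescent dye. Eleven-point concentration–response curves, top concentration typically 5 µM, expressed as percent of the 40 µM phenylephrine response. Values are pEC50 and % maximal response, mean of at least two experiments.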

Structure (SMILES) | EC50
CC/C(=N\OC)c1ccccc1NCC1=NCCN1 | 3.31 nM
c1ccc(-c2cnoc2)c(NCC2=NCCN2)c1 | 45.7 nM
c1coc(-c2ccccc2NCC2=NCCN2)c1 | 0.468 nM
Cc1nc(-c2ccccc2NCC2=NCCN2)co1 | 324 nM
c1ccc(-c2ncco2)c(NCC2=NCCN2)c1 | 0.661 nM
c1ccc(-c2cnco2)c(NCC2=NCCN2)c1 | 17.4 nM
Cc1ccc(-c2ccccc2NCC2=NCCN2)s1 | 36.3 nM
Cc1nc(-c2ccccc2NCC2=NCCN2)cs1 | 4.47 nM
Cc1ccc(-c2ccccc2NCC2=NCCN2)o1 | 2.69 nM
Cc1nc(-c2ccccc2NCC2=NCCN2)no1 | 724 nM
Cc1noc(-c2ccccc2NCC2=NCCN2)n1 | 661 nM
c1ccc(-c2cnccn2)c(NCC2=NCCN2)c1 | 4.57 nM
CO/N=C(\C)c1ccccc1NCC1=NCCN1 | 20.9 nM
c1ccc(-c2ccccc2NCC2=NCCN2)nc1 | 6.76 nM
c1csc(-c2ccccc2NCC2=NCCN2)c1 | 2.24 nM
FC(F)(F)c1cccnc1-c1ccccc1NCC1=NCCN1 | 676 nM
CC/C(=N/OC)c1ccccc1NCC1=NCCN1 | 87.1 nM
c1ccc(-c2ccno2)c(NCC2=NCCN2)c1 | 0.794 nM
Cc1ccsc1-c1ccccc1NCC1=NCCN1 | 0.851 nM
Cc1ncoc1-c1ccccc1NCC1=NCCN1 | 15.1 nM
Cc1cccnc1-c1ccccc1NCC1=NCCN1 | 24.5 nM
Nc1nccc(-c2ccccc2NCC2=NCCN2)n1 | 42.7 nM
CCO/N=C(\C)c1ccccc1NCC1=NCCN1 | 52.5 nM
CO/N=C/c1ccccc1NCC1=NCCN1 | 51.3 nM
Cc1ncc(-c2ccccc2NCC2=NCCN2)o1 | 110 nM
Cc1cc(-c2ccccc2NCC2=NCCN2)on1 | 38.9 nM
c1cnc(-c2ccccc2NCC2=NCCN2)nc1 | 10 nM

The compounds below were run against T2, Alpha-1B adrenergic receptor (Homo sapiens, UniProt P35368) (assay: In vitro activation of human Alpha-1B receptor expressed in rat-1 fibroblasts via calcium mobilization through the Gq coupled PLC pathway as functional assay).
T2 sequence (P35368 whole entry): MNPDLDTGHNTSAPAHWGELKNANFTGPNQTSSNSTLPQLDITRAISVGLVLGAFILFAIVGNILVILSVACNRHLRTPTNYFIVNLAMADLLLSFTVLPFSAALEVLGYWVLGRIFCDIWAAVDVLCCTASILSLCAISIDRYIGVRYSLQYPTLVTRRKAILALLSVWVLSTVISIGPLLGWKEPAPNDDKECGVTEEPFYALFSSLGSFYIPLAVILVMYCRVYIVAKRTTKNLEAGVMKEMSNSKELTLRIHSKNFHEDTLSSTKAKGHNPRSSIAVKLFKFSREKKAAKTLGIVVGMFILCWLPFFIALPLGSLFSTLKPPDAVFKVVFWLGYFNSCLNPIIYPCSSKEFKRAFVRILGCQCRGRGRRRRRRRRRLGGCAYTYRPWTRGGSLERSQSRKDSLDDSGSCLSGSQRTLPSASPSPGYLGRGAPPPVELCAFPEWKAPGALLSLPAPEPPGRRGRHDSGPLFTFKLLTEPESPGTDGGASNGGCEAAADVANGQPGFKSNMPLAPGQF

Structure (SMILES) | EC50
CC/C(=N\OC)c1ccccc1NCC1=NCCN1 | > 100000 nM
c1ccc(-c2cnoc2)c(NCC2=NCCN2)c1 | > 100000 nM
c1coc(-c2ccccc2NCC2=NCCN2)c1 | 6.31 nM
Cc1nc(-c2ccccc2NCC2=NCCN2)co1 | > 5010 nM
c1ccc(-c2ncco2)c(NCC2=NCCN2)c1 | 1.62 nM
c1ccc(-c2cnco2)c(NCC2=NCCN2)c1 | > 5010 nM
Cc1ccc(-c2ccccc2NCC2=NCCN2)s1 | > 100000 nM
Cc1nc(-c2ccccc2NCC2=NCCN2)cs1 | 69.2 nM
Cc1ccc(-c2ccccc2NCC2=NCCN2)o1 | 46.8 nM
Cc1nc(-c2ccccc2NCC2=NCCN2)no1 | 676 nM
Cc1noc(-c2ccccc2NCC2=NCCN2)n1 | > 5010 nM
c1ccc(-c2cnccn2)c(NCC2=NCCN2)c1 | 339 nM
CO/N=C(\C)c1ccccc1NCC1=NCCN1 | > 5010 nM
c1ccc(-c2ccccc2NCC2=NCCN2)nc1 | 30.2 nM
c1csc(-c2ccccc2NCC2=NCCN2)c1 | 5.75 nM
FC(F)(F)c1cccnc1-c1ccccc1NCC1=NCCN1 | > 100000 nM
CC/C(=N/OC)c1ccccc1NCC1=NCCN1 | > 5010 nM
c1ccc(-c2ccno2)c(NCC2=NCCN2)c1 | 3.72 nM
Cc1ccsc1-c1ccccc1NCC1=NCCN1 | 112 nM
Cc1ncoc1-c1ccccc1NCC1=NCCN1 | > 100000 nM
Cc1cccnc1-c1ccccc1NCC1=NCCN1 | > 100000 nM
Nc1nccc(-c2ccccc2NCC2=NCCN2)n1 | > 5010 nM
CCO/N=C(\C)c1ccccc1NCC1=NCCN1 | > 5010 nM
CO/N=C/c1ccccc1NCC1=NCCN1 | > 5010 nM
Cc1ncc(-c2ccccc2NCC2=NCCN2)o1 | > 5010 nM
Cc1cc(-c2ccccc2NCC2=NCCN2)on1 | 95.5 nM
c1cnc(-c2ccccc2NCC2=NCCN2)nc1 | 77.6 nM

These compounds were tested against T3, Alpha-1A adrenergic receptor (Homo sapiens) (UniProt P35348) (assay: In vitro human alpha-1A receptor activation determined via calcium mobilization through the Gq coupled PLC pathway in rat-1 fibroblasts as percent maximum of phenylephrine response).
T3 sequence (whole entry): T1 sequence (P35348 whole entry)
Type: functional
In short: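 Human α1A (clone #137–12) or α1D (clone #16–7) adrenoceptor stably expressed in Rat-1 fibroblasts. Calcium mobilization via Gq/PLC was read by FLIPR with Calcium Green fluorescent dye. Eleven-point concentration–response curves, top concentration typically 5 µM, expressed as percent of the 40 µM phenylephrine response. Values are pEC50 and % maximal response, mean of at least two experiments.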

Structure (SMILES) | Max
CC/C(=N\OC)c1ccccc1NCC1=NCCN1 | 112%
CO/N=C(\C)c1ccccc1NCC1=NCCN1 | 92%
CC/C(=N/OC)c1ccccc1NCC1=NCCN1 | 141%
CCO/N=C(\C)c1ccccc1NCC1=NCCN1 | 102%
CO/N=C/c1ccccc1NCC1=NCCN1 | 94%

These compounds were tested against T4, Alpha-1D adrenergic receptor (Homo sapiens, UniProt P25100) (assay: In vitro activation of human alpha-1D receptor expressed in rat-1 fibroblasts via calcium using mobilization through the Gq coupled PLC pathway as functional assay).
T4 sequence (P25100 whole entry): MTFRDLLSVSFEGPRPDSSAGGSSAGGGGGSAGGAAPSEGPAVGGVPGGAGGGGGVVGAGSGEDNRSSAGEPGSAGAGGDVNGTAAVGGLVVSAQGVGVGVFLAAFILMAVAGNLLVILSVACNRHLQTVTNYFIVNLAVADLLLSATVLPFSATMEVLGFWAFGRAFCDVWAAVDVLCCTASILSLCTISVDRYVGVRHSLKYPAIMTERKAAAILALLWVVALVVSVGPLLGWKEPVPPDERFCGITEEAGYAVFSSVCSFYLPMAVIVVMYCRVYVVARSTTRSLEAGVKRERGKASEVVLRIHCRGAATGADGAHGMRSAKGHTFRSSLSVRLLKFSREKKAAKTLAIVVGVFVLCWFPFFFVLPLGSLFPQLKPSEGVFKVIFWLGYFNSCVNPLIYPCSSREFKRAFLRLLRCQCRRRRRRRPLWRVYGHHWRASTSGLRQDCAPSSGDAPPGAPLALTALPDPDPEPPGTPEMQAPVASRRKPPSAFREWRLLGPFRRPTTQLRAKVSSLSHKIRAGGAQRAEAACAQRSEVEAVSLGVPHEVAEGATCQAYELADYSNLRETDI
In short: as §2

Structure (SMILES) | EC50
CC/C(=N\OC)c1ccccc1NCC1=NCCN1 | > 100000 nM
c1ccc(-c2cnoc2)c(NCC2=NCCN2)c1 | > 100000 nM
c1coc(-c2ccccc2NCC2=NCCN2)c1 | 16.2 nM
Cc1nc(-c2ccccc2NCC2=NCCN2)co1 | > 5010 nM
c1ccc(-c2ncco2)c(NCC2=NCCN2)c1 | 5.01 nM
c1ccc(-c2cnco2)c(NCC2=NCCN2)c1 | > 5010 nM
Cc1ccc(-c2ccccc2NCC2=NCCN2)s1 | > 100000 nM
Cc1nc(-c2ccccc2NCC2=NCCN2)cs1 | > 5010 nM
Cc1ccc(-c2ccccc2NCC2=NCCN2)o1 | > 2000 nM
Cc1nc(-c2ccccc2NCC2=NCCN2)no1 | > 5010 nM
Cc1noc(-c2ccccc2NCC2=NCCN2)n1 | > 5010 nM
c1ccc(-c2cnccn2)c(NCC2=NCCN2)c1 | 182 nM
CO/N=C(\C)c1ccccc1NCC1=NCCN1 | > 5010 nM
c1ccc(-c2ccccc2NCC2=NCCN2)nc1 | 41.7 nM
c1csc(-c2ccccc2NCC2=NCCN2)c1 | 18.2 nM
FC(F)(F)c1cccnc1-c1ccccc1NCC1=NCCN1 | > 100000 nM
CC/C(=N/OC)c1ccccc1NCC1=NCCN1 | > 5010 nM
c1ccc(-c2ccno2)c(NCC2=NCCN2)c1 | 2.88 nM
Cc1ccsc1-c1ccccc1NCC1=NCCN1 | 49 nM
Cc1ncoc1-c1ccccc1NCC1=NCCN1 | > 100000 nM
Cc1cccnc1-c1ccccc1NCC1=NCCN1 | > 100000 nM
Nc1nccc(-c2ccccc2NCC2=NCCN2)n1 | 28.8 nM
CCO/N=C(\C)c1ccccc1NCC1=NCCN1 | > 5010 nM
CO/N=C/c1ccccc1NCC1=NCCN1 | > 5010 nM
Cc1ncc(-c2ccccc2NCC2=NCCN2)o1 | > 5010 nM
Cc1cc(-c2ccccc2NCC2=NCCN2)on1 | > 100000 nM
c1cnc(-c2ccccc2NCC2=NCCN2)nc1 | 81.3 nM

What follows are compounds tested against T2, Alpha-1B adrenergic receptor (assay: In vitro binding affinity against human Alpha-1B adrenergic receptor expressed in rat-1 fibroblasts).
In short: as §1

Structure (SMILES) | IC50
c1ccc(-c2ncco2)c(NCC2=NCCN2)c1 | 447 nM
c1ccc(-c2cnco2)c(NCC2=NCCN2)c1 | 229 nM
c1ccc(-c2ccccc2NCC2=NCCN2)nc1 | 589 nM
c1ccc(-c2ccno2)c(NCC2=NCCN2)c1 | 132 nM
Cc1ncoc1-c1ccccc1NCC1=NCCN1 | 324 nM
CO/N=C/c1ccccc1NCC1=NCCN1 | 162 nM
c1cnc(-c2ccccc2NCC2=NCCN2)nc1 | 2190 nM

These compounds were tested against T4, Alpha-1D adrenergic receptor (assay: In vitro binding affinity against human Alpha-1D adrenergic receptor expressed in rat-1 fibroblasts).
In short: as §1

Structure (SMILES) | IC50
c1ccc(-c2ncco2)c(NCC2=NCCN2)c1 | 40.7 nM
c1ccc(-c2cnco2)c(NCC2=NCCN2)c1 | 295 nM
c1ccc(-c2ccccc2NCC2=NCCN2)nc1 | 117 nM
c1ccc(-c2ccno2)c(NCC2=NCCN2)c1 | 38 nM
Cc1ncoc1-c1ccccc1NCC1=NCCN1 | 347 nM
CO/N=C/c1ccccc1NCC1=NCCN1 | 42.7 nM
c1cnc(-c2ccccc2NCC2=NCCN2)nc1 | 417 nM
